Out of some 190,000 compounds screened, about 1,800 (0.95%) were called active.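 The calls were made as follows: active = activation above the screen-wide mean of compound activation plus 3 SD (cut at about 130% in these data); inactive = the rest.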 Many of the other results were omitted from the sample, so actives are more common in it than they were.

A short description of the assay: IL-6 driven STAT3 reporter potentiators, primary screen, U3A cells, luciferase, luminescence, MLSCN library (AID 871).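 Also: 0% = background luminescence of wells with medium and substrate only.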 Conditions: IL-6 STAT3-luciferase reporter, at 5.6 µM, hits give high values, 100% = signal with IL-6 EC80 alone. A digest of the protocol: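 Material: human STAT1-deficient U3A cells with stable STAT3-luciferase reporter / Probe or stimulus: IL-6 stimulus at 33 ng/mL final / Schedule: 1 h compound pre-exposure, 6 h IL-6 stimulation, 37 °C / Technique: luminescence / Read-out basis: percent of IL-6-only median luminescence / Control set: IL-6-only high control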
In general terms: Reporter assays use an easily measured gene product as a stand-in for the process of interest.
For the compound `Fc1ccc(COc2cccc(-c3n[nH]c(=S)o3)c2)cc1`, the activation (% of control) was 102% (inactive).
As for `Cc1noc(/C=C/c2ccco2)c1S(=O)(=O)N1CCC(C(=O)N2CCc3ccccc32)CC1`, the activation (% of control) is 104% (inactive).
As to `Cn1nc(-c2ccc(Cl)cc2)c2cc(C(=O)NCc3ccco3)sc21`, the activation (% of control) was 158% (active).
For `C=CCOc1ccc(/C=N/NC(=O)C(C)Sc2ccccn2)cc1OCC` (configuration not stated), the activation (% of control) is 106% (inactive).
For the compound `CCCC(C)C(=O)OCC(=O)Nc1c(Br)cc(C)cc1Br` (configuration not stated), the activation (% of control) is 102% (inactive).
Under `Fc1ccc(-c2nnc(CSc3nnc(-c4ccc5c(c4)OCO5)o3)o2)cc1` stands 102% (inactive); under `CCOc1cc(C(=O)N2CCc3cc(OC)c(OC)cc3C2)ccc1OC(F)F`, 133% (active).
The same measure for `CN(C)/C(=N\OC(=O)c1ccccc1)c1nonc1N`: 97.7% (inactive); for `Cc1cc(Cl)ccc1NC(=S)NCCCN1CCCC1=O`: 98.6% (inactive).
For `CCCn1c(C)cc(/C=C(\C#N)C(=O)OCC(=O)Nc2cc(OC)c(OC)c(OC)c2)c1C`, the activation (% of control) was 103% (inactive).
Regarding `CC(C)(C)c1ccc(NC(=O)COC(=O)CCc2nc3ccccc3c(=O)[nH]2)cc1`, the activation (% of control) is 95.4% (inactive).
As to `Cc1nnc(SCc2cccc(Cl)c2)n(N)c1=O`, the activation (% of control) was 88.9% (inactive).
The same measure for `Cc1c(Cl)c([N+](=O)[O-])nn1CCCC(=O)NC(C)c1ccccc1` (configuration not stated): 101% (inactive); for `Cc1cc(=O)n2[nH]c(-c3sccc3-n3c(C)ccc3C)cc2n1`: 118% (inactive); for `Cc1cc(O)ccc1-c1cnc2ccccc2n1`: 102% (inactive).
Take `COc1cc2c(cc1OC)CN(C(=O)c1ccc(S(=O)(=O)N3CCCCCC3)cc1)CC2`: the activation (% of control) was 92.7% (inactive).
Take `O=C1CCCN1CCCNc1ncnc2c1[nH]c1ccccc12`: the activation (% of control) is 151% (active).
The same measure for `CN(Cc1cccs1)C(=O)Cc1c[nH]c2ccccc12`: 86% (inactive); for `O=C(COC(=O)c1ccccc1)Nc1cccc(S(=O)(=O)N2CCOCC2)c1`: 101% (inactive); for `CCOC(=O)N1CCN(C(=O)c2cc3c(-c4ccc(Cl)cc4)nn(C)c3s2)CC1`: 107% (inactive).
The same measure for `O=C(N/N=C/c1ccccn1)c1ccc(S(=O)(=O)N2CCCCCC2)cc1`: 104% (inactive); for `COc1ccccc1-c1nnc(SCC(=O)N2CC(C)CC(C)C2)o1` (configuration not stated): 138% (active).
As for `CCc1nnc(NC(=O)[C@@H](NC(=O)c2cccc(C)c2)C(C)C)s1`, the activation (% of control) was 101% (inactive).
In the case of `Clc1ccc(-c2nc3ccccn3c2CN2CCSCC2)cc1`, the activation (% of control) was 99.3% (inactive).
For the compound `Cc1c(N=Nc2ccc(N(C)C)cc2)c(=O)n(-c2ccccc2)n1C`, the activation (% of control) was 115% (inactive).
The same measure for `Cn1c(=NC(=O)c2ccco2)sc2cccc(F)c21`: 144% (active); for `CCC1CCCCN1C(=S)Nc1ccc(SC(F)F)cc1` (configuration not stated): 94.3% (inactive).

Source of the values: PubChem BioAssay AID871 (The Scripps Research Institute Molecular Screening Center, 2007).
